From ChEMBL document CHEMBL1155940, “Synthesis and preliminary pharmacological evaluation of novel derivatives of L-beta-threo-benzylaspartate as inhibitors of the neuronal glutamate transporter EAAT3” (Bioorg Med Chem, 2008)

biological target: T1, Excitatory amino acid transporter 3 (Homo sapiens) (UniProt P43005); assay: Residual [3H]D-aspartate uptake at human EAAT3 expressed in mouse C17.2 cells at 100 uM relative to control
T1 sequence (whole entry): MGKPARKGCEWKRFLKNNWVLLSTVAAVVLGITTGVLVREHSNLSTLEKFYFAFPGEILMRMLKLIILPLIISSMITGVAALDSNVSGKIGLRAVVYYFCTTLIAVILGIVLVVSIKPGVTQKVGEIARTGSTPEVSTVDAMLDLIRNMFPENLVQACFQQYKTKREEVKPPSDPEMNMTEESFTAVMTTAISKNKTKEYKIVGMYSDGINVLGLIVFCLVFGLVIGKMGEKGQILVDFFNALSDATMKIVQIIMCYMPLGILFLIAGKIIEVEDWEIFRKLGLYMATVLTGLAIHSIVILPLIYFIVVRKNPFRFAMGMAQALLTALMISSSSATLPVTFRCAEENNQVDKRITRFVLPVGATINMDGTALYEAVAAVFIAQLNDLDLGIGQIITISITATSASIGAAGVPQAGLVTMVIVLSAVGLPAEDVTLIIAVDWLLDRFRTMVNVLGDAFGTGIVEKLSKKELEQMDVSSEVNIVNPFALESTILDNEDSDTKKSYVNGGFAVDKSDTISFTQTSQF

Row | Compound | residual activity [%]
1 | N[C@H](C(=O)O)C(Cc1cccc(Br)c1)C(=O)O (mixture of isomers) | 8
2 | N[C@H](C(=O)O)C(Cc1cccc([N+](=O)[O-])c1)C(=O)O (mixture of isomers) | 29
3 | N[C@H](C(=O)O)C(Cc1c(Cl)cccc1Cl)C(=O)O (stereo not given in full) | 86
4 | N[C@H](C(=O)O)C(Cc1ccc2ccccc2c1)C(=O)O (stereo not given in full) | 68
5 | Cc1cc(C)cc(CC(C(=O)O)[C@H](N)C(=O)O)c1 (mixture of isomers) | 36
6 | Cc1cccc(CC(C(=O)O)[C@H](N)C(=O)O)c1 (mixture of isomers) | 33

Further lines, results first:

Row | residual activity [%] | Compound
7 | 1 | N[C@H](C(=O)O)[C@H](Cc1ccccc1)C(=O)O
8 | 65 | N[C@H](C(=O)O)C(Cc1ccc([N+](=O)[O-])cc1)C(=O)O (stereo not given in full)
9 | 0 | N[C@H](C(=O)O)C(Cc1cccc(F)c1)C(=O)O (stereo not given in full)
10 | 4 | N[C@H](C(=O)O)C(Cc1ccccc1)C(=O)O (stereo not given in full)
11 | 7 | N[C@H](C(=O)O)C(Cc1ccc(F)cc1)C(=O)O (mixture of isomers)

biological target: T2, Excitatory amino acid transporter 3 (Homo sapiens, UniProt P43005); assay: Displacement of [3H]D-aspartate from human EAAT3 expressed in mouse C17.2 cells; format: cell-based
T2 sequence (P43005 whole entry): T1 sequence (whole entry)
How it was run: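 C17.2 neuroprogenitor cells (passages 10–20) seeded at 5 × 10^4/well, transiently transfected with human EAAT3 plasmid 24 h after plating, assayed 24 h later. Cells preincubated 5 min at 37°C in HEPES-buffered saline, pH 7.4, then given 1 µM 3H-D-aspartate with varying inhibitor concentrations. Rinsed with ice-cold buffer after uptake and read by scintillation counting. Corrected for 4°C background. IC50 from a one-site fit, ±SEM.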

Row | IC50 [µM] | Compound
12 | 21.1 | N[C@H](C(=O)O)[C@@H](Cc1cccc(F)c1)C(=O)O
13 | 2.46 | N[C@H](C(=O)O)[C@H](Cc1cccc(F)c1)C(=O)O

organism: Homo sapiens; assay: Selectivity for human EAAT3 over human EAAT2 expressed in mouse C17.2 cells; format: cell-based

Row | Compound | fold change (FC)
14 | N[C@H](C(=O)O)[C@H](Cc1ccccc1)C(=O)O | 10

organism: Homo sapiens; assay: Selectivity for human EAAT3 over human EAAT1 expressed in mouse C17.2 cells; format: cell-based

Row | Compound | fold change (FC)
15 | N[C@H](C(=O)O)[C@H](Cc1ccccc1)C(=O)O | 10
